Measured values from paper PMC3523546 (Journal of Medicinal Chemistry, 2012).
Square brackets hold non-standard residues; d marks the D form. Peptide text beside a SMILES is read from it. * marks the point of attachment. FITC = O=C1OC2(c3ccc(O)cc3Oc3cc(O)ccc32)c2ccc(NC(=S)*)cc21; βAla = NCCC(=O)O

What was measured:
[1] = system: LNCaP cells; test: Cell cycle analysis; assay type: cell-based; settings: 200 μM, 96 h
Procedure, shortened: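 LNCaP cells (4 × 10^5 per 10 cm dish) grown 24 h untreated, then given vehicle (0.1% DMSO) or 100 or 200 μM peptide in 10% FBS medium for 96 h, with medium changed every 24 h. Cells trypsinised, fixed in ice-cold ethanol (30 min, room temperature), and stained with propidium iodide plus RNaseA in HEPES pH 7.2 buffer. Flow cytometry: ≥10000 gated singlets. Phase percentages taken from living cells. Three experiments in duplicate; unpaired two-tailed t test.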

[2] = system: amino-peptidases; test: Stability of the peptide to amino-peptidases; assay type: in vitro ADME; settings: N-terminal Leu replaced by DLeu, versus ML-peptide; unpublished data
[3] = system: DU145 cells; test: MTT proliferation assay, DU145; assay type: cell-based; settings: 72 h
Procedure, shortened: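 DU145 cells seeded at 1500 per well in RPMI 1640 with 5% FBS. After 24 h, medium changed and peptide added for 72 h. MTT added (1 mg/mL final) for 4 h, then formazan dissolved in 2-propanol–HCl. Metabolic activity normalised to vehicle (bidistilled water, 0.1% DMSO). IC50 from curve fitting; tabulated IC50 are means of five independent experiments.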

[4] = system: LNCaP cells; test: MTT proliferation assay, LNCaP; assay type: cell-based; settings: 72 h
Procedure, shortened: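 LNCaP cells seeded at 2500 per well on poly-lysine-coated plates in RPMI 1640 with 10% FBS. Medium changed after 24 h, then peptide exposure for 72 h. MTT (1 mg/mL final) incubated 4 h; formazan dissolved in 2-propanol–HCl. Signal normalised to vehicle-treated cells (water, 0.1% DMSO).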

[5] = system: DU145 cells; test: Cellular uptake of FITC peptides by FACS; assay type: cell-based; settings: for geometric mean of the distribution (GeoMean), range over both wash conditions: DU145, 10 μM FITC peptide, 1 h, FACS
Procedure, shortened: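 DU145 cells (4 × 10^5) incubated 1 h in serum-free RPMI with 10 μM FITC-labelled peptide, then pelleted. Pellets washed twice with 0.05% trypsin, 5 min at 37 °C, to strip membrane-bound label. Propidium iodide (10 μg/mL, 2 min) excluded membrane-damaged cells. At least 10000 events acquired per sample, excluding clumps and debris. Uptake reported as geometric mean fluorescence.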

[6] = molecular target: T1, P6 Lys hexapeptide inhibitor; test: enzyme inhibition assay
T1 chain: KLRVKR

[7] = molecular target: T2, P6 Arg hexapeptide inhibitor; test: enzyme inhibition assay
T2 chain: RLRVKR

[8] = molecular target: T3, PC7 prodomain prodomain (Homo sapiens, UniProt Q16549); test: enzyme inhibition assay
T3 chain: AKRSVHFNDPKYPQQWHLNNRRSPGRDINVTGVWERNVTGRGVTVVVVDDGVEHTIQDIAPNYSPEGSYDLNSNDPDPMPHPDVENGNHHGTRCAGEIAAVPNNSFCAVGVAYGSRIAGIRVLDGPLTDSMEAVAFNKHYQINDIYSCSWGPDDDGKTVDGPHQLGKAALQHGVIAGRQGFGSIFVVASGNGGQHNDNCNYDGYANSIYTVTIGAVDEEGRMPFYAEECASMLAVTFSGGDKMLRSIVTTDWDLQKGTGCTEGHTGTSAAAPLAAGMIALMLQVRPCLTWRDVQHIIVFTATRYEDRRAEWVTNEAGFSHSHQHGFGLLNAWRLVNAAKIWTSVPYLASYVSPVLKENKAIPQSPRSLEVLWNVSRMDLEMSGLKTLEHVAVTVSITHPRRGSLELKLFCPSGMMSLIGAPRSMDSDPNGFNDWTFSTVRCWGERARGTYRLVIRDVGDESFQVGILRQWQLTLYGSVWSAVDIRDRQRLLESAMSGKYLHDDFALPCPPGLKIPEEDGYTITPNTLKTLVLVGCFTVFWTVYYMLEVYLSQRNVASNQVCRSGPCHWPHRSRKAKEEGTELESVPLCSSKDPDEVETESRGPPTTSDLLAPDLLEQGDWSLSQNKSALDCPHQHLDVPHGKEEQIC

[9] = molecular target: T4, P6 Leu hexapeptide inhibitor; test: enzyme inhibition assay
T4 chain: LLRVKR

## CC(=O)N[C@H](CC(C)C)C(=O)N[C@@H](CC(C)C)C(=O)N[C@@H](CC(C)C)C(=O)N[C@@H](CC(C)C)C(=O)N[C@@H](CCCNC(=N)N)C(=O)N[C@H](C(=O)N[C@@H](CCCCN)C(=O)N[C@@H](CCCNC(=N)N)C(N)=O)C(C)C [Ac-[DLeu]LLLRVKR-NH2]
[1]
  increase in the G0/G1 population: 10%
[2]
  stability of the peptide to amino-peptidases: improved stability

## CC(=O)N[C@@H](CC(C)C)C(=O)N[C@@H](CC(C)C)C(=O)N[C@@H](CC(C)C)C(=O)N[C@@H](CC(C)C)C(=O)N[C@@H](CCCNC(=N)N)C(=O)N[C@H](C(=O)N[C@@H](CCCCN)C(=O)N[C@H](CCCNC(=N)N)C(N)=O)C(C)C [Ac-LLLLRVK[DArg]-NH2] (Ac-LLLLRVK[dR]-NH2)
[3]
  inhibition of proliferation: poor proliferation inhibitor
[4]
  inhibition of proliferation: poor proliferation inhibitor

## FITC-C8-LLLLRVKR-NH2 ({FITC-C8}-LLLLRVKR-NH2)
[5]
  geometric mean of the distribution (GeoMean), range over both wash conditions: 260.08–261.95
[5]; DU145, FACS
  GeoMean compared to the control FITC-β-Ala-ML-peptide: 5 fold

## FITC-[β-Ala]-LLLLRVKR-NH2 ({FITC-βAla}-LLLLRVKR-NH2)
[5]
  geometric mean of the distribution (GeoMean), range over both wash conditions: 48.90–52.82

## CC(=O)N[C@@H](CCCNC(=N)N)C(=O)N[C@@H](C)C(=O)N[C@@H](CCCNC(=N)N)C(=O)N[C@@H](CCCNC(=N)N)C(=O)N[C@@H](CCCNC(=N)N)C(=O)N[C@@H](CCCCN)C(=O)N[C@@H](CCCCN)C(=O)N[C@@H](CCCNC(=N)N)C(=O)N[C@H](C(N)=O)[C@@H](C)O [reference compound]
[3]
  inhibition of proliferation: no antiproliferative effects
[4]
  inhibition of proliferation: no antiproliferative effects

B1: PACE4 (protein)
chain: QVRSDPQALYFNDPIWSNMWYLHCGDKNSRCRSEMNVQAAWKRGYTGKNVVVTILDDGIERNHPDLAPNYDSYASYDVNGNDYDPSPRYDASNENKHGTRCAGEVAASANNSYCIVGIAYNAKIGGIRMLDGDVTDVVEAKSLGIRPNYIDIYSASWGPDDDGKTVDGPGRLAKQAFEYGIKKGRQGLGSIFVWASGNGGREGDYCSCDGYTNSIYTISVSSATENGYKPWYLEECASTLATTYSSGAFYERKIVTTDLRQRCTDGHTGTSVSAPMVAGIIALALEANSQLTWRDVQHLLVKTSRPAHLKASDWKVNGAGHKVSHFYGFGLVDAEALVVEAKKWTAVPSQHMCVAASDKRPRSIPLVQVLRTTALTSACAEHSDQRVVYLEHVVVRTSISHPRRGDLQIYLVSPSGTKSQLLAKRLLDLSNEGFTNWEFMTVHCWGEKAEGQWTLEIQDLPSQVRNPEKQGKLKEWSLILYGTAEHPYHTFSAHQSRSRMLELSAPELEPPKAALSPSQVEVPEDEEDYTAQSTPGSANILQTSVCHPECGDKGCDGPNADQCLNCVHFSLGSVKTSRKCVSVCPLGYFGDTAARRCRRCHKGCETCSSRAATQCLSCRRGFYHHQEMNTCVTLCPAGFYADESQKNCLKCHPSCKKCVDEPEKCTVCKEGFSLARGSCIPDCEPGTYFDSELIRCGECHHTCGTCVGPGREECIHCAKNFHFHDWKCVPACGEGFYPEEMPGLPHKVCRRCDENCLSCAGSSRNCSRCKTGFTQLGTSCITNHTCSNADETFCEMVKSNRLCERKLFIQFCCRTCLLAG
[6]
  Ki: 37 nM
[7]
  Ki: 40 nM
[8]
  Ki: 0.34 nM
[9]
  Ki: 49 nM
